These results are taken from publication PMC12350853 (Discover Nano, 2025).

Entries after “also recorded” stand apart in the source; their conditions may differ.

The test system of data set [1] is testis. In words: Testis histopathology and semi-quantitative damage score. To be noted: for Testis damage score (TDS): scale 1 normal to 4 severe, mean ± SD. Format: in vivo, rat. Summed up:
(§1)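 Fifty male adult Wistar rats were split into five groups (23–24 °C, 12 h light/dark). Test compound, free or loaded in Fe–Co MOF, was given at 0.4 or 0.8 mg/kg i.v., ten injections at 72 h intervals. Rats were euthanised with pentobarbital sodium 200 mg/kg. H&E sections were scored 1 (normal) to 4 (severe) against organ-specific lesion criteria, blinded, by two specialists.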

Data set [2] relates to liver. The experiment in a line: Liver MDA level. Format: in vivo, rat. Particulars: dose not given. An outline of the steps:
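After ten i.v. injections 72 h apart of free or Fe–Co MOF-loaded test compound (0.4 or 0.8 mg/kg) in male Wistar rats, liver malondialdehyde was measured by a modified literature method. Assays were repeated three times. Results are mean ± SD, compared by ANOVA with post hoc test.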

The subject of data set [3] is male adult Wistar rats. The experiment in a line: Serum biochemical parameters after repeated intravenous injection. Format: in vivo, rat. To be noted: ten injections at 72-hour intervals, vs control. Summed up:
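Male adult Wistar rats (five groups, ten per group) received free or Fe–Co MOF-loaded test compound i.v. at 0.4 or 0.8 mg/kg, ten injections every 72 h. Retro-orbital blood was centrifuged immediately at 5,000 rpm for 10 min. AST, ALT, BUN and creatinine were run on an autoanalyzer with commercial kits. Results are mean ± SD, tested by ANOVA with post hoc comparison against control.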

The test system of data set [4] is heart. In words: Heart histopathology and semi-quantitative damage score. Type of data set: in vivo, rat. Particulars: for heart histopathological findings: H&E. Summed up:
as §1

The conditions of data set [5]: cited from earlier work.
Data set [6] has as its system kidney. The experiment in a line: Kidney histopathology and semi-quantitative damage score. Type of data set: in vivo, rat. To be noted: for kidney histopathological findings: Masson trichrome. Summed up:
as §1

In data set [7] the test system is liver. The experiment in a line: Liver histopathology and semi-quantitative damage score. Format: in vivo, rat. Summed up: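 Male Wistar rats received free or Fe–Co MOF-loaded test compound at 0.4 or 0.8 mg/kg i.v., ten doses 72 h apart. Fixed liver was ethanol-dehydrated, xylene-cleared, paraffin-embedded, microtome-sectioned and H&E-stained. Two specialists scored blindly on a 1–4 scale, and also rated pyknotic nuclei, inflammatory infiltration, bleeding and necrosis each 0–3. Results are mean ± SD.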

[8] abbreviates: 0.4 mg/kg i.v., scale 1 normal to 4 severe, mean ± SD.

Consider `CC(C)C[C@H](NC(=O)[C@H](CCc1ccccc1)NC(=O)CN1CCOCC1)C(=O)N[C@@H](Cc1ccccc1)C(=O)N[C@@H](CC(C)C)C(=O)[C@@]1(C)CO1` [CFZ, Carfilzomib], for which the testis histopathological findings result in data set [1] (0.4 mg/kg i.v.) was “no evidence of inflammation, necrosis, or cellular infiltrates”; in data set [1] (0.8 mg/kg i.v.), “multinucleated giant Sertoli cells”. The “Testis damage score (TDS)” value in data set [1] (0.4 mg/kg i.v.) amounted to 1.2 ± 0.4; in data set [1] (0.8 mg/kg i.v.), 1.42 ± 0.53. Also, the liver lipid peroxidation entry in data set [2] is recorded as “significant increase”. Besides, the serum creatinine levels entry in data set [3] (0.4 mg/kg i.v.) is “elevation was not observed”; in data set [3] (0.8 mg/kg i.v.) it was “higher serum creatinine levels”. Further, the ALT levels result in data set [3] (0.8 mg/kg i.v.) is “significantly increased”. Besides, the “serum AST levels” value in data set [3] (0.8 mg/kg i.v.) is reported as “Significant elevation”. In addition, the “serum BUN levels” value in data set [3] (0.8 mg/kg i.v.) is “no significant effect”. The heart histopathological findings result was “mild inflammatory cell infiltration” in data set [4] (0.4 mg/kg i.v.); “inflammatory cell infiltration, bleeding, and necrosis; also recorded: severe necrosis” in data set [4] (0.8 mg/kg i.v., listed as free Carfilzomib). For the same molecule, in data set [4] (setting [8]), the “Heart damage score (HDS)” value came out at 1.25 ± 0.46. For the same molecule, the “cardiotoxicity by histopathological data” value in data set [4] (overall statement) is listed as “severe cardiotoxicity”. Besides, in data set [5], the half-life is ~ 30 min. The kidney histopathological findings result in data set [6] (0.4 mg/kg i.v.) was “normal proximal and distal tubules with normal-sized nuclei”; in data set [6] (0.8 mg/kg i.v.) it was “glomerulosclerosis characterized by swollen lining epithelium and narrowing of the proximal tubule lumen”. The “Renal damage score (RDS)” value in data set [6] (setting [8]) turned out to be 1.5 ± 0.75. The liver histopathological findings entry in data set [7] (0.4 mg/kg i.v.) is “normal liver appearance”; in data set [7] (0.8 mg/kg i.v.), “necrosis, inflammatory cell accumulation, and disarray of hepatic cords”. In addition, in data set [7] (setting [8]), the “Liver damage score (LDS)” value came out at 1.6 ± 0.51.
